High-throughput results: PubChem BioAssay, The Scripps Research Institute Molecular Screening Center
Rows were chosen to be rich in hits. Some 2% of all compounds tested hit in one or more screens of this group.
ABHD4 inh: ABHD4 (mouse) inhibition, primary FP screen | purified mABHD4, FP-Rh probe fluorescence polarization | inhibition, % at 8.92 µM | hit rate 0.54% among 370,000;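 active = inhibition exceeding the mean over every tested compound plus 3 SD, cut at about 30% in these data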;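 also: 0% = plate median of compound wells and 100% = S159A mutant with DMSO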
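Doses – 8.92 µM, single dose · Material – wild-type mouse ABHD4 protein · Replication – single well per compound (singlicate) · Measure – percent inhibition of probe binding, normalized to plate controls · Schedule – 45 min compound pre-incubation plus 60 min probe step, 25 °C · Detection – fluorescence polarization with parallel and perpendicular emission, 525/598 nm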
HTRA1 inhibitor: blocks human HTRA1 serine peptidase; Q92743; hit rate 0.5% among 340,000; AID 504803; inhibition, % at 5.96 µM; recombinant HTRA1, FP-rhodamine activity-based probe, fluorescence polarization; in the data active = inhibition above about 36%;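 also: 0% = enzyme with DMSO and 100% = wells lacking enzyme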
PAD4 inh: inhibitors of human PAD4; inhibition, % at 6.36 µM; hit rate 0.41% among 330,000; Q9UM07; AID 485272; recombinant PAD4, RCA probe fluorescence polarization;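 active = percent inhibition above a cutoff equal to the mean of all tested compounds plus 3 SD, cut at about 15% in these data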;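 also: 0% = PAD4 with RCA probe and DMSO and 100% = probe without PAD4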
TDP2 inh: TDP2 (human) inhibition, absorbance primary screen; inhibition, % at 12.8 µM; AID 720702; recombinant TDP2, T5PNP hydrolysis, p-nitrophenol absorbance 415 nm; hit rate 0.34% among 370,000;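 active = inhibition above the mean of all tested compounds plus 3 SD, set per campaign, cut at about 25% in these data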;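 also: 0% = DMSO with enzyme and 100% = buffer with substrate but no TDP2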
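Assay system: Recombinant human TDP2 | Quantity: 120 nM TDP2 per well | Incubation: 2 h at 37 °C | Signal: Epi absorbance | Evaluation: Percent inhibition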
SIAE primary: blocks human sialic acid acetylesterase; Q9HAT2; SIAE FP-Rh probe binding, fluorescence polarization; inhibition, % at 9.66 µM; hit rate 0.69% among 370,000;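 active = inhibition above a cutoff: mean of compounds within the control limits plus 3 SD of those, cut at about 17% in these data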;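 also: 0% = plate median of compound wells and 100% = probe without SIAE protein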
Target sequence (Q9HAT2 whole entry, looked up): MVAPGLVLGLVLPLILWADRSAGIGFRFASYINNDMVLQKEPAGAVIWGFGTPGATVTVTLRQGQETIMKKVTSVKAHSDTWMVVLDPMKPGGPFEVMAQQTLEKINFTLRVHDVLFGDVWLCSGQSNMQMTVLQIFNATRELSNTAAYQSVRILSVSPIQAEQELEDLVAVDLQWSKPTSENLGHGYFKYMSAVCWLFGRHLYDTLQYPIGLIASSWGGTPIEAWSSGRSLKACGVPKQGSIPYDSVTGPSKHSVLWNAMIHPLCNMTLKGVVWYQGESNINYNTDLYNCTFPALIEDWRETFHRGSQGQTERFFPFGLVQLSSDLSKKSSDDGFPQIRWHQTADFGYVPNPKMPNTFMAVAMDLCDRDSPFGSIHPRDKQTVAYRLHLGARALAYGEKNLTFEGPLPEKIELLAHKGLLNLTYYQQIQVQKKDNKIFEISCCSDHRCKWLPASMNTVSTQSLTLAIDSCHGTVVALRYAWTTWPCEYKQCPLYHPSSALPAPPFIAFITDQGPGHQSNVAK
TCR CD3 inh: blocks the human TCR-CD3 interaction. TAMRA-labeled TCR probe fluorescence, biochemical. inhibition, % at 9.4 µM. hit rate 0.37% among 360,000. AID 651800; in the data active = inhibition above about 19%;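 also: recombinant mutant TCR 2C K166C tagged with TAMRA read by polarization; 0% = receptor in buffer alone and 100% = receptor with positive control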
TDP2 confirm: confirmation of human TDP2 inhibitors; shares compounds with TDP2 inh; recombinant human TDP2, absorbance read-out; inhibition, % at 12.8 µM; hit rate 22% among 1,100; in the data active = inhibition above about 25%;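 also: 0% = vehicle with enzyme and 100% = no enzyme buffer only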
SIAE confirm: human SIAE inhibition, confirmation; shares compounds with SIAE primary; SIAE FP-Rh activity-based probe, fluorescence polarization; inhibition, % at 9.66 µM; hit rate 13% among 2,300; AID 1117263;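 active = mean inhibition of the replicates above the hit cutoff set in the primary screen, cut at about 17% in these data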;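 also: 0% = SIAE with DMSO and probe and 100% = probe without SIAE; inhibitors lower polarization as more probe stays unbound to SIAE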
* = called active by the depositor; / = no result given.

SMILES | ABHD4 inh | HTRA1 inhibitor | PAD4 inh | TDP2 inh | SIAE primary | TCR CD3 inh | TDP2 confirm | others
CC(C)(C)OC(=O)c1c(N)n(Cc2ccco2)c2nc3ccccc3nc12 | 3.1 | -10.4 | 18.6* | 66.9* | -9.1 | -5.5 | -4.0
COc1ccccc1CN1CCN(C(=O)COc2ccc3ccccc3c2)CC1 | 8.5 | -0.7 | -1.9 | 25.4* | -3.4 | 1.8 | 6.3
COC(=O)C1=C(c2ccc(OCc3ccccc3)cc2)C[C@@H]2CC[C@H]1N2C(=O)NCc1ccccc1C(F)(F)F | 2.0 | -24.8 | / | -2.5 | -10.4 | 7.5 | /
Cc1ccc(CN2C(=O)NC(=O)C3(Cc4c(nc5ccccn5c4=O)N4CCCCCC43)C2=O)cc1 (stereo not drawn) | 6.5 | -0.7 | 7.2 | 4.9 | -8.1 | -1.8 | /
CC(C)(C)c1cc(O)ccc1O | 6.4 | / | / | 2.8 | 4.6 | -2.3 | /
COP(=O)(OC)C(NS(=O)(=O)c1ccccc1)C(Cl)(Cl)Cl (stereo not drawn) | -2.4 | 2.5 | -4.5 | 22.7 | 3.3 | -0.5 | /
C[C@@H]1CNCCN1c1ccc(N2CC[C@@H](O)C2)c(C#N)c1 | 1.6 | / | / | -8.2 | 7.5 | -0.4 | /
O=C1NC(=O)C(=Cc2cc3c(cc2[N+](=O)[O-])OCO3)C(=O)N1 | 17.9 | -0.3 | -6.5 | 17.1 | 1.6 | 4.1 | /
O=C1NC2C(O)C(O)C(O)C(O)C2c2cc3c(c(O)c21)OCO3 (stereo not drawn) | -3.8 | 0.6 | / | -0.5 | 3.6 | 1.5 | /
C/C(=N\N1CCCCCC1)c1c(O)n(-c2ccccc2)c(=O)[nH]c1=O | -16.9 | -1.4 | -2.1 | -6.5 | 49.5* | -5.4 | / | SIAE confirm=4.7
CCOC(=O)c1cncn1[C@H](C)c1ccccc1 | / | / | -2.1 | / | / | / | /
CNCC(O)c1ccc(O)cc1 (stereo not drawn) | -0.6 | / | 4.2 | 16.4 | -1.1 | 5.1 | /
CC(C)[N+]12CCC(CC1)C(C(O)(c1ccccc1)c1ccccc1)C2 (stereo not drawn) | 1.6 | -3.8 | 4.5 | 13.8 | 7.2 | 1.0 | /
O=C(c1ccc2c(c1)N(Cc1ccc(F)cc1)CCS2)N1CCC2(CC1)OCCO2 | 4.1 | 1.6 | -1.9 | 1.0 | 17.8* | -2.6 | / | SIAE confirm=1.5
COCCCn1c(N)c(C(=O)Nc2sc3c(c2C(=O)OC)CCCC3)c2nc3ccccc3nc21 | -24.1 | -4.6 | -7.2 | 34.8* | -9.1 | -7.1 | 3.8
O=c1[nH]c(=S)n(CCC2=CCCCC2)c(O)c1/C=N/N1CCOCC1 | -3.2 | / | -4.4 | -9.1 | 9.3 | -14.0 | /
O=c1[nH]sc2cc(F)ccc12 | 10.2 | 1.6 | / | -8.3 | 6.9 | 4.8 | /
N#CC1=C(N)Oc2c(c(=O)oc3ccccc23)C1c1ccc([N+](=O)[O-])o1 (stereo not drawn) | 10.1 | 4.1 | 0.1 | 1.3 | 21.8* | 2.5 | / | SIAE confirm=-2.6
CCC(C)NC(=O)c1c(N)n(CC2CCCO2)c2nc3ccccc3nc12 (stereo not drawn) | -0.3 | -23.4 | -12.8 | 62.3* | 3.0 | -4.1 | -0.8
O=[N+]([O-])c1ccccc1CNCCc1c[nH]c2ccccc12 | 5.0 | -18.9 | -2.4 | 25.0* | 8.4 | 3.2 | 5.6
COCCCn1c(N)c(C(=O)NCc2ccco2)c2nc3ccccc3nc21 | 7.0 | / | -4.9 | 92.3* | -2.1 | -8.6 | 15.3
Fc1cccc(-c2ccc3c(c2)CN(C(=S)NCCc2ccccc2)Cc2cnnn2-3)c1 | -7.6 | / | / | -3.2 | -43.1 | 0.4 | /
CNC(=O)O/N=C/c1nn(C(=O)C(C)(C)C)cc1Br | 0.3 | 21.8 | -1.1 | 9.6 | 17.3* | -4.4 | / | SIAE confirm=2.4
Cc1ccc(-c2cc(-c3ccc(C)cc3)[n+](C)o2)cc1 | 15.0 | 8.5 | -1.3 | 6.2 | 18.1* | 5.9 | / | SIAE confirm=0.6
CCC(C)NC(=O)c1c(N)n(CCCOC)c2nc3ccccc3nc12 (stereo not drawn) | -0.5 | -4.4 | -5.0 | 67.4* | 4.7 | 0.5 | 17.0
OC1CN2CCC(O)C2C(O)C1O (stereo not drawn) | -2.5 | / | / | 3.7 | 11.2 | 8.4 | /
